Test results reported in ChEMBL document CHEMBL4680130, “Substituted 4-phenylthiazoles: Development of potent and selective A, A and dual A/A adenosine receptor antagonists” (Eur J Med Chem, 2020).

Legend:
[1] = target: T1, Adenosine receptor A1 (Rattus norvegicus) (UniProt P25099); experiment: Displacement of [3H]CCPA from adenosine receptor A1 in rat brain cortex membranes at 0.1 uM incubated for 90 mins by radioligand competition assay; conditions: Cell membrane
T1 sequence (whole entry): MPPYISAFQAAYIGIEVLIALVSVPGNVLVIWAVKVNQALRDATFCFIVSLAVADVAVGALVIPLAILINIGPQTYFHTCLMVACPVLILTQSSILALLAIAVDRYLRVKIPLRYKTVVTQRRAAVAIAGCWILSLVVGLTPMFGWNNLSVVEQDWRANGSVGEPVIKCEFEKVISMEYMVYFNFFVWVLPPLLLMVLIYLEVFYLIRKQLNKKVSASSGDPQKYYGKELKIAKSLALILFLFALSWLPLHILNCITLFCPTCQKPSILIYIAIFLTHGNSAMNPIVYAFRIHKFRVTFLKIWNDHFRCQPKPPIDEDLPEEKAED
Summary of the method: (§1)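 A1 competition binding with [3H]CCPA, 0.5 nM. Membranes: CHO cells expressing human A1, or rat brain cortex. Membranes preincubated 20 min with adenosine deaminase (2 U/mL per mg protein). Incubation 90 min at rt in 50 mM Tris-HCl pH 7.4 with 2.5% final DMSO. Nonspecific binding defined by 10 µM 2-chloroadenosine. GF/B filtration, scintillation counting.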

Adenosine receptor A3 [2] = target: T2, Adenosine receptor A3 (Rattus norvegicus, UniProt P28647); experiment: Displacement of [3H]NECA from rat adenosine receptor A3 expressed in CHO cell membranes incubated for 60 mins by radioligand competition assay; parameters: species or system Cell membrane
T2 sequence (P28647 whole entry): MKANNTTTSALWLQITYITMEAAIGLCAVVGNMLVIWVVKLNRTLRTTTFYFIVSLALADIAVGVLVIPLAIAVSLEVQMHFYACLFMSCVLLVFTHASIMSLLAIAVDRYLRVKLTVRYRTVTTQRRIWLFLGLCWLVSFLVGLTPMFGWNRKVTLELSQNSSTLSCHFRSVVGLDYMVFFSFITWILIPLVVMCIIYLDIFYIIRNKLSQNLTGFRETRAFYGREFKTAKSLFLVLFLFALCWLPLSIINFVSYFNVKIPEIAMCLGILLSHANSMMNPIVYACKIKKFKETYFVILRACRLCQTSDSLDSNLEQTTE

Adenosine receptor A2b = target: T3, Adenosine receptor A2b (Homo sapiens, UniProt P29275); experiment: Displacement of [3H]PSB-603 from human adenosine receptor A2B expressed in CHO cell membranes incubated for 75 mins by radioligand competition assay; parameters: species or system Cell membrane
T3 sequence (P29275 whole entry): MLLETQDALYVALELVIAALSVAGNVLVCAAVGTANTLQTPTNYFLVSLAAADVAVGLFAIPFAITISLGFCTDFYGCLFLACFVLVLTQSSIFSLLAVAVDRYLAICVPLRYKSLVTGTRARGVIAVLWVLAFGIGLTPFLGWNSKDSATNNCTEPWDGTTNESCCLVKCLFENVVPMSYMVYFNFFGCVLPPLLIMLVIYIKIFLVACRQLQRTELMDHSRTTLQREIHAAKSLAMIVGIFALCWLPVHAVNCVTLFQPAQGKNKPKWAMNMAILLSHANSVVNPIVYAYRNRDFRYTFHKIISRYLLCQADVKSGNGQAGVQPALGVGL

Adenosine receptor A2a [3] = target: T4, Adenosine receptor A2a (Homo sapiens, UniProt P29274); experiment: Displacement of [3H]MSX2 from human adenosine receptor A2A expressed in HEK293 cell membranes incubated for 30 mins by radioligand competition assay; parameters: species or system Cell membrane
T4 sequence (P29274 whole entry): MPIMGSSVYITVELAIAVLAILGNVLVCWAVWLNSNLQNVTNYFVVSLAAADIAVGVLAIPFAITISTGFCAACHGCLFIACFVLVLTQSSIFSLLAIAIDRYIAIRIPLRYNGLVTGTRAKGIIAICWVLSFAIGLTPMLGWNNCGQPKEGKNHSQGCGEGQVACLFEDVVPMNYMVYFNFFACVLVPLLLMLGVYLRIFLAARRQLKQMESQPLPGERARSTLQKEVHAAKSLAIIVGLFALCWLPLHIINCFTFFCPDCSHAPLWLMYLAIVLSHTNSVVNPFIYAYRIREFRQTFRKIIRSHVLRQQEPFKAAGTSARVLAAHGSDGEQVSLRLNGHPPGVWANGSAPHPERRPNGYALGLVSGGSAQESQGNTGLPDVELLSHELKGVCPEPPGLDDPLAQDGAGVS

[4] = target: Adenosine receptor A2a (Rattus norvegicus) (UniProt P30543); experiment: Displacement of [3H]MSX2 from adenosine receptor A2A in rat brain striatum membranes at 0.1 uM incubated for 30 mins by radioligand competition assay relative to control; conditions: Cell membrane
Sequence of Adenosine receptor A2a (Rattus norvegicus) (P30543 whole entry): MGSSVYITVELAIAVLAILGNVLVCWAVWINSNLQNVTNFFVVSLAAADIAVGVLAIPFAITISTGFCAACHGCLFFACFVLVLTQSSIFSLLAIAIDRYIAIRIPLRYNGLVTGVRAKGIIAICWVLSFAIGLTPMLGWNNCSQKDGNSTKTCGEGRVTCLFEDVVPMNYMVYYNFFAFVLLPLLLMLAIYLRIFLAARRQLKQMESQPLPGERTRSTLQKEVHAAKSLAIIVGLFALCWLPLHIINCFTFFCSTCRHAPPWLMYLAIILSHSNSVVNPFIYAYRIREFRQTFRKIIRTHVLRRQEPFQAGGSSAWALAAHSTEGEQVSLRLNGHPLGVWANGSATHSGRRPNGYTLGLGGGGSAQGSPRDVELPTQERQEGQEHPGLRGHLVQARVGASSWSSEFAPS
Summary of the method: (§2)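 A2A binding, [3H]MSX-2 1.0 nM. Membranes: rat brain striatum, or HEK293 cells expressing human A2A. Adenosine deaminase preincubation 20 min, then 30 min at rt in 50 mM Tris-HCl pH 7.4 with 2.5% DMSO. Nonspecific binding defined by 50 µM NECA. GF/B filtration, scintillation counting. Single-concentration percent inhibition, ≥3 experiments in duplicate or triplicate.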

Adenosine receptor A3 [5] = target: T5, Adenosine receptor A3 (Homo sapiens, UniProt P0DMS8); experiment: Displacement of [3H]PSB-11 from human adenosine receptor A3 expressed in CHO cell membranes incubated for 60 mins by radioligand competition assay; parameters: species or system Cell membrane
T5 sequence (P0DMS8 whole entry): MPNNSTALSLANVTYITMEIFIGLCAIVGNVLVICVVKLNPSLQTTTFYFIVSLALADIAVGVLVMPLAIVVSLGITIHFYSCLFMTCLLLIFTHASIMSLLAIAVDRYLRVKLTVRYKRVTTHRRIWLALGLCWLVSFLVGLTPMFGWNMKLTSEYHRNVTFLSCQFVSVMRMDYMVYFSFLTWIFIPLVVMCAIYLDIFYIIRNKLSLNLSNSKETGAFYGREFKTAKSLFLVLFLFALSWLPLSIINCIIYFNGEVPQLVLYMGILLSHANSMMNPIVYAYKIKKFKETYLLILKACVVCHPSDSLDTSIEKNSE

[6] = target: T6, Adenosine receptor A3 (Rattus norvegicus) (UniProt P28647); experiment: Displacement of [3H]NECA from rat adenosine receptor A3 expressed in CHO cell membranes at 0.1 uM incubated for 60 mins by radioligand competition assay relative to control; conditions: Cell membrane
T6 sequence (whole entry): T2 sequence (P28647 whole entry)
Summary of the method: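 CHO membranes expressing rat A3, [3H]NECA 10 nM. Nonspecific binding defined by 100 µM R-PIA. Preincubated 20 min with adenosine deaminase, then 60 min at rt in 50 mM Tris-HCl pH 7.4 with 2.5% DMSO. GF/B filtration, scintillation counting.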

Adenosine receptor A1 [7] = target: T7, Adenosine receptor A1 (Rattus norvegicus, UniProt P25099); experiment: Displacement of [3H]CCPA from adenosine receptor A1 in rat brain cortex membranes incubated for 90 mins by radioligand competition assay; type: cell membranes, Cell membrane
T7 sequence (P25099 whole entry): T1 sequence (whole entry)

Adenosine receptor A1 [8] = target: T8, Adenosine receptor A1 (Homo sapiens, UniProt P30542); experiment: Displacement of [3H]CCPA from human adenosine receptor A1 expressed in CHO cell membranes incubated for 90 mins by radioligand competition assay; parameters: species or system Cell membrane
T8 sequence (P30542 whole entry): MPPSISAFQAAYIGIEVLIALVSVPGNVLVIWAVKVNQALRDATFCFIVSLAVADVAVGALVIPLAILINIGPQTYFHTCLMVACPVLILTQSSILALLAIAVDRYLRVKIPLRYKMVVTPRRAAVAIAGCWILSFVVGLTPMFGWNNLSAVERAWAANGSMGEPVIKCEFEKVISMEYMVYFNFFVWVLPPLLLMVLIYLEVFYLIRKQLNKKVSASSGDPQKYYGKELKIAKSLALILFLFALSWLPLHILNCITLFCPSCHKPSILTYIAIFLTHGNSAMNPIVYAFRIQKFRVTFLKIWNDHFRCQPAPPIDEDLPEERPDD

Adenosine receptor A2a [9] = target: Adenosine receptor A2a (Rattus norvegicus, UniProt P30543); experiment: Displacement of [3H]MSX2 from adenosine receptor A2A in rat brain striatum membranes incubated for 30 mins by radioligand competition assay; type: cell membranes, Cell membrane
Sequence of Adenosine receptor A2a (Rattus norvegicus, UniProt P30543) (P30543 whole entry): as the sequence (P30543 whole entry) above

[10] = target: T9, Adenosine receptor A2b (Homo sapiens) (UniProt P29275); experiment: Displacement of [3H]PSB-603 from human adenosine receptor A2B expressed in CHO cell membranes at 0.1 uM incubated for 75 mins by radioligand competition assay relative to control; conditions: Cell membrane
T9 sequence (whole entry): T3 sequence (P29275 whole entry)
Summary of the method: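 CHO membranes expressing human or rat A2B, [3H]PSB-603 0.3 nM. Nonspecific binding defined by 10 µM DPCPX. Preincubated 20 min with adenosine deaminase, then 75 min at rt in Tris-HCl pH 7.4 with 2.5% DMSO. Filters washed with ice-cold 50 mM Tris-HCl containing 0.1% BSA; scintillation counting.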

Adenosine receptor A2a [11] = target: T4, Adenosine receptor A2a; experiment: Displacement of [3H]MSX2 from human adenosine receptor A2A expressed in HEK293 cell membranes at 0.1 uM incubated for 30 mins by radioligand competition assay relative to control; conditions: Cell membrane, in the assay text read “at 1 uM” for “at 0.1 uM”; summary of the method: as §2
[12] = target: T10, Adenosine receptor A3 (Homo sapiens) (UniProt P0DMS8); experiment: Displacement of [3H]PSB-11 from human adenosine receptor A3 expressed in CHO cell membranes at 0.1 uM incubated for 60 mins by radioligand competition assay; conditions: Cell membrane
T10 sequence (whole entry): T5 sequence (P0DMS8 whole entry)
Summary of the method: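 CHO membranes expressing human A3, [3H]PSB-11 0.5 nM. Nonspecific binding defined by 100 µM R-PIA. Adenosine deaminase preincubation 20 min, then 60 min at rt in 50 mM Tris-HCl pH 7.4 with 2.5% DMSO. Filtered on GF/B, scintillation counted.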

Adenosine receptor A1 [13] = target: T7, Adenosine receptor A1; experiment: Displacement of [3H]CCPA from rat adenosine receptor A1 by radioligand competition assay; summary of the method: as §1
Adenosine receptor A1 [14] = target: T7, Adenosine receptor A1; experiment: Displacement of [3H]DPCPX from rat brain cortical membrane A1AR in presence of 100 uM of GTP by scintillation counting analysis; type: cell membranes, Cortex, Cell membrane
Adenosine receptor A1 [15] = target: T7, Adenosine receptor A1; experiment: Displacement of [3H]DPCPX from rat brain cortical membrane A1AR in absence of GTP by scintillation counting analysis; type: cell membranes, Cortex, Cell membrane
Adenosine receptor A1 [16] = target: T7, Adenosine receptor A1; experiment: Displacement of [3H]DPCPX from rat adenosine receptor A1 by radioligand competition assay
Summary of the method: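 Rat brain cortical membranes, [3H]DPCPX 0.4 nM. Nonspecific binding defined by 10 μM DPCPX. Curves run with and without 100 μM GTP. Incubation 90 min at rt in 50 mM Tris-HCl pH 7.4, after 20 min adenosine deaminase preincubation. Filtration, then scintillation counting. GTP shift is the IC50 with GTP divided by the IC50 without GTP.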

Row | Compound | inhibition ([1]; filed as antagonist) | Ki (Adenosine receptor A3 [2]) | Ki (Adenosine receptor A2b) | Ki (Adenosine receptor A2a [3]) | inhibition [4] | Ki (Adenosine receptor A3 [5]) | inhibition [6] | Ki (Adenosine receptor A1 [7]) | Ki (Adenosine receptor A1 [8]) | Ki (Adenosine receptor A2a [9]) | inhibition [10] | inhibition [1] | inhibition (Adenosine receptor A2a [11]) | inhibition ([12]; filed as antagonist, dose 0.1 µM) | Ki (Adenosine receptor A1 [13]) | IC50 (Adenosine receptor A1 [14]) | IC50 (Adenosine receptor A1 [15]) | Ki (Adenosine receptor A1 [16]) | inhibition ([12]; dose 1 µM, in the assay text read “1 uM” for “0.1 uM”)
1 | O=C(Nc1nc(-c2ccccc2)c(-c2nc3ccccc3c(=O)n2-c2ccc(Cl)cc2)s1)c1ccccc1 | 16% | > 10000 nM | > 100 nM | > 1000 nM | 7% | 83.3 nM | 22% | > 1000 nM | > 1000 nM | > 1000 nM | 12% | – | – | – | – | – | – | – | –
2 | O=C(Nc1nc(-c2ccccc2)c(-c2nc3ccccc3c(=O)n2-c2ccc(Cl)cc2)s1)c1ccco1 | – | 607 nM | > 100 nM | > 1000 nM | 14% | 48.3 nM | – | > 1000 nM | > 1000 nM | > 1000 nM | 1% | 24% | 8% | – | – | – | – | – | –
3 | O=C(Nc1nc(-c2ccccc2)c(C(=O)c2ccc(Cl)cc2)s1)c1ccccc1 | – | – | > 100 nM | 39.1 nM | – | 428 nM | – | 0.939 nM | 24.4 nM | 1670 nM | – | – | – | – | 0.939 nM | 0.0981 nM | 0.0929 nM | 0.0867 nM | –

Now from value to compound:

Row | inhibition ([1]; filed as antagonist) | Ki (Adenosine receptor A3 [2]) | Ki (Adenosine receptor A2b) | Ki (Adenosine receptor A2a [3]) | inhibition [4] | Ki (Adenosine receptor A3 [5]) | inhibition [6] | Ki (Adenosine receptor A1 [7]) | Ki (Adenosine receptor A1 [8]) | Ki (Adenosine receptor A2a [9]) | inhibition [10] | inhibition [1] | inhibition (Adenosine receptor A2a [11]) | inhibition ([12]; filed as antagonist, dose 0.1 µM) | Ki (Adenosine receptor A1 [13]) | IC50 (Adenosine receptor A1 [14]) | IC50 (Adenosine receptor A1 [15]) | Ki (Adenosine receptor A1 [16]) | inhibition ([12]; dose 1 µM, in the assay text read “1 uM” for “0.1 uM”) | Compound
4 | – | – | > 100 nM | 132 nM | – | 124 nM | – | 6.69 nM | 178 nM | 73.3 nM | 15% | – | – | 100% | – | – | – | – | – | O=C(Nc1nc(-c2ccccc2)c(C(=O)c2ccc(F)cc2F)s1)c1ccco1
5 | 54% | – | > 100 nM | > 1000 nM | 16% | > 1000 nM | – | – | > 1000 nM | > 1000 nM | 0% | – | 14% | – | – | – | – | – | 24% | COc1ccc(C(=O)Nc2nc(-c3ccccc3)c(C(=O)c3ccc(F)cc3F)s2)cc1
